Tested on: MS2 coat protein
Assay: apparent Kd, MS2 coat protein; higher = weaker binding; RNA-MaP array; FMN 200 µM where present
Method in brief: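 Two titrations, one without ligand and one with constant ligand, were run with SNAP-549-labelled MS2 coat protein from 0.7 or 1.5 nM, doubling to 3 µM. The targets were designs transcribed by stalled E. coli RNA polymerase on Illumina sequencing-chip clusters, in 100 mM Tris-HCl pH 7.5, 80 mM KCl, 4 mM MgCl2, BSA, DTT, yeast tRNA and Tween-20. The apparent Kd is the median of filtered per-cluster binding-curve fits, with green signal normalised to red-channel RNA signal and control-cluster median Fmax.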

[1] = designed as: ON switch for flavin mononucleotide, no ligand
[2] = ligand present: flavin mononucleotide, designed as: ON switch for flavin mononucleotide
[3] = designed as: OFF switch for flavin mononucleotide, no ligand
[4] = ligand present: flavin mononucleotide, designed as: OFF switch for flavin mononucleotide

Sequence	apparent Kd [1]	apparent Kd [2]	apparent Kd [3]	apparent Kd [4]
UUGGACGUCGUAGGUUAUGUAGGAUAUUCCUACAUGAGGAUCACCCAUGUUGACAUGGAAGAAGGACAGAAGGACGAUGUCCAU	205 nM	3.92 nM	–	–
GCGUCAGAAUUAAUUGUGACAGACAGAAGGCAAUAGUAUGUGUCCGACAUGAGGAUCACCCAUGUUGAGGAUAUGUCUUGACGC	–	–	4.76 nM	5.87 nM
GCGUUGAACGAGAAGGCCAAUACAUGAGGAUCACCCAUGUUAAGAUGUUUUGGAGGAUAUCGUACGCAUUCAAUAUUGCAACGC	–	–	7.63 nM	9.47 nM
AAUGGCGUGAUAAUGCUAAUUAAAACAUGAGGAUCACCCAUGUAGGAUAUCCUACCGAAAUGGUAGGAGAAGGACAAGCAAUGA	–	–	44.1 nM	46.6 nM
UCAUAUAUACAAGGAUAUCAAUUAUUUAUACAUCCUACAUGAGGAUCACCCAUGUUUUUAUAUUUUGAGAAGGUGUAAUGUCUU	21.1 nM	27.5 nM	–	–
AAAAGGGCAGGAUAUACAUGAGGAUCACCCAUGUGAAAAAAAAAAAAAAAAAAAAAGUGUAGAAGGGUCAAAAA	–	–	74 nM	76 nM
UUACAGCAAGGAUAUACAUGAGGAUCACCCAUGUAUGCGUGUUCGAGAGAGGCCUACGGUAGAAGGUGCAUGUU	–	–	24.1 nM	22.4 nM
CAGAUAAAAGUGUGGUCGUCGACAUGAGGAUCACCCAUGUACGAGGAUAUGUAAUAUACGGUAUAGCAGAAGGCGUAUGGGUGU	–	–	74.6 nM	103 nM
AAUUAGGUCACAGGAUAUACAUCAUCCAUAGAUGUAGAAGGGUGUCAAAAUAAUAUCUGACAUGAGGAUCACCCAUGUUUCCAC	19.5 nM	8.97 nM	–	–
AUUAGCUCGUCAGGAUAUACGUCACUGCGUCAGCAGUGUGGUAAGAUCACAUGAGGAUCACCCAUGUAGAAGGGACGAGCUGAU	–	–	13 nM	289 nM
AUGGAUAUCACAGGAUAUGCUAUGGAUACCAUAGCAGAAGGGUGAUCCAUCCUAUGUGAACACAUGAGGAUCACCCAUGUGUCC	98.4 nM	17.9 nM	–	–
UGACACUUGAGGGUCUCCCUUGACAUGAGGAUCACCCAUGUGCAGGAUAUACGUGUGAUGGUAUAGUAGAAGGGCACUCUAUGU	–	–	27.7 nM	35.6 nM
UGUCGGAGCAGAGGAUAUUACAUGAGGAUCACCCAUGUAUGAACCAAUAGCUGGAAGCAGCAAUGUAAGAAGGCUGCUCCGACA	–	–	12.2 nM	137 nM
UAGUGGCAAGGAUAUACAGAGGAGAGGAUUGCAAGAGGUGGACAUGAGGAUCACCCAUGUAGAAGGUGCAGAGA	–	–	239 nM	281 nM
UUAUUUUUACAGAAGGUUUAAUAAUAUGUAUGAGAAGGAUAUGUAACAUGAGGAUCACCCAUGUUUUAUUUAUAUGAGGAUCAU	–	–	–	9.31 nM
CUUUUAUAAUAGAAGGUAGACUUUAAGUGGAUCACCCAUGUGUUGGUACUAAGGAUAUGUAGUAACAUGAGGAUCACCCAUGUU	20.5 nM	16.9 nM	–	–
GGUACUCAAAGAGUACUGUUUUGAACAUGAGGAUCACCCAUGUAGGAUAUGCGAGUUUUGAAUUUGCAGAAGGACAUUUUUAGC	–	–	17.2 nM	18.9 nM
AGUCAGAGCAGAGGAUAUAUACAUGAGGAUCACCCAUGUGACUGACUACGCUAGAAAUAGCGUGUAUAGAAGGCUGCUCUGACA	–	–	40.2 nM	96.4 nM
UUUUUUCCUCAUGUACAUGAGGAACAUGAGGAUCACCCAUGUAGAAGGAUUUCCCUUAAAUUAAGAUAGGAUAUACAUAUAUUU	–	–	87 nM	70.5 nM
UGGUACUAGGGAGGAUAUGGGAAGAUACAUGAGGAUCACCCAUGUUUAAGAAUGCCGAGAGGCAACUAGAAGGCCCUAGCACCU	426 nM	19 nM	–	–
CCCUGUGGAGGAUAUUGCAAAGGUGACAUGAGGAUCACCCAUGUUGGACGUUAAGCACUGCAAGAAGGCCGGUUGA	–	–	50 nM	24.5 nM
UGGUACAUGGGAGGAUAUCAUGUAGUAACAUGAGGAUCACCCAUGUCGAUGGAGACAUCGGAGAUUGAGAAGGCCCAUGUACCU	921 nM	32.5 nM	–	–
GCAGACGUGGUGAGGAUAUGCUCUACCUCGGUAGAGCAGAAGGCACAUGAGGAUCACCCAUGUGACUCCUCAUC	–	–	18.6 nM	19.2 nM
AAAACAUGAGGAUCACCCAUGUAAAGAACGGUUAAUAGAAGUGAGGAUAUACUAAAUUUUAGGUAGUAGAAGGCACUGGGUACA	21.5 nM	22.5 nM	–	–

Sequence	apparent Kd [1]	apparent Kd [2]	apparent Kd [3]	apparent Kd [4]
UGAUAGGACAGAGGAUAUACGGAUAGGAUCUACUAUCUUCCUUAAAUAACAUGAGGAUCACCCAUGUAGAAGGCUGUCCUAUCU	–	–	18.2 nM	65.2 nM
CUGGGUAAAAUGGGAGGUAGCUGGCAGGAUAUGACAUGAGGAUCACCCAUGUGGAGAUCUUGGGAUCAGAAGGGCCUGUGACCU	–	–	205 nM	119 nM
GCGCCAUCGUGAGAUGGCGUACCAACAUGAGGAUCACCCAUGUAGGAUAUCGAUUGCUUUGCAGUCGAGAAGGGCAUGAUAAGU	–	–	22 nM	28.4 nM
UGGGUAAGUGUAGGAUAUUUAUAUUAAUAGUAUGGAGAAGGACAUGAGGAUCACCCAUGUACAGGAAGUUGCCCAUUUCCUCUC	–	–	579 nM	495 nM
AAUGAGCGAGGAUAUGCAACUGUAUGACCUACGUGUGCCAGACAUGAGGAUCACCCAUGUAGAAGGUGCUUUCC	–	–	59.7 nM	51.3 nM
CGAAACUACGAGAAGGACAUGUGGUCCUUCAGUUACAUGAGGAUCACCCAUGUAGGAUAUCGUAGUUUCAGGAUCGUGAGAUCC	–	–	58.6 nM	16.6 nM
GCAGGUUAAGUCAGGAUAUACCUAUGGAUACAUAGGUAGAAGGGACAUGAGGAUCACCCAUGUGACUCGCCUGC	–	–	26.9 nM	95.8 nM
AAUAACAGAGGAUAUACUAUUUUAUGUGUUUAUUGUUUUGAACAUGAGGAUCACCCAUGUAGAAGGCUGAAUAA	–	–	24.6 nM	26.1 nM
AGAUGGUAUAUAGGAUAUCAUGUGCAAACAUGAGGAUCACCCAUGUAGAGACGUCAGUUUAAUAAUGAGAAGGAUAUACCAUCU	31.9 nM	14.4 nM	–	–
AAAAAACAUGAGGAUCACCCAUGUCGAAAGACGUGAGGAUAUGUACAGACUUCGGUCUGUACAGAAGGCAUGUCAA	94 nM	20.2 nM	–	–
UGUCGGAGCAGAGGAUAUUACAUGAGGAUCACCCAUGUAUGAACCAAUAGCUGGAAACAGCAAUGUAAGAAGGCUGCUCCGACG	–	–	12.9 nM	157 nM
GGAUCGUAAGGAUAUACAUGAGGAUCACCCAUGUGGAUCUAACGGGUCGCCAAGUCGUGUAGAAGGUGCCGUCU	–	–	22.7 nM	20.6 nM
AUAUUAUUGAUCCAUUUUUUCAACAUGAGGAUCACCCAUGUGCAGGAUAUCGUGUGUUUUAUAAACGAGAAGGGCAAAUUCAUU	–	–	82.6 nM	218 nM
UCGCUGCGAGGAUAUACAUGAGGAUCACCCAUGUGCGGGUCCGGGUCUUUGUCCAUUAGUAGAAGGCGCAGUGA	–	–	305 nM	82.7 nM
CACAUGUGAGGAUAUGUACGAGGCCCGGACGGGUCUCGCAGGCAGAAGGCACAUGAGGAUCACCCAUGUGACCG	–	–	23.9 nM	66.7 nM
UGUUGUUCAGGAUAUGGUGUGUUAUACAUGAGGAUCACCCAUGUGGGUCCUGGUUUGGCGUCAGAAGGGAAUGUUG	–	–	539 nM	396 nM
AACGGUGGGUAGGAUAUCCGGUUCUAGUUGCCAGGAGAAGGGCCCACAUGAGGAUCACCCAUGUGGGUGGGCUC	–	–	47.7 nM	26.1 nM
AGGAUUAAAGGGAAUAACAUGAGGAUCACCCAUGUAUGGGAGAGAAGGCAUAUCGGAGGACGAUAUGAGGAUAUUUAAAAUUUA	121 nM	38.3 nM	–	–
GGGUACAUCGGAGGAUAUCAUGUAAAUACAUGAGGAUCACCCAUGUCGAUGGAGACAUCGGAGAUUGAGAAGGCCGUUGUACCG	168 nM	9.18 nM	–	–
CGUAUGUGAGGAUAUGACAAUGGUAUCUUCGGAUACCAUUGUCAGAAGGAACAUGAGGAUCACCCAUGUAGAUC	–	–	53.2 nM	110 nM
AGUUACAAACACAACAUGAGGAUCACCCAUGUACUCUCAUGUAAGGAUAUACAUUCGUAUAGAAAGUAGAAGGUACUAAUUAUG	515 nM	340 nM	–	–
GAGGAUAGAGGAUAUGCAUAGAUACGGAUUCGUGUAGUACUACAUGAGGAUCACCCAUGUAGAAGGCUGUCCAG	–	–	12.7 nM	22 nM
GGCGUGUUAGGAUAUCGCGGCGGCGGCGUUUGUUGUUGUUGUGAGAAGGAACAUGAGGAUCACCCAUGUAUGCC	–	–	34.8 nM	55 nM
UGUCGGAGCAGAGGAUAUUACAUGAGGAUCACCCAUGUAUGAACCAAUAGCUGGAAACGGCAAUGUAAGAAGGCUGCUCCGACA	–	–	13.1 nM	171 nM

From the EternaBench riboswitch data
